Measured values from ChEMBL document CHEMBL1148022, “Discovery of new C3aR ligands. Part 2: amino-piperidine derivatives” (Bioorg Med Chem Lett, 2007).
Activity calls are given as the source filed them. The calls are words filed in the database; no cut-off is given here.

Assays:
[1] = target: T1, C3a anaphylatoxin chemotactic receptor (Homo sapiens, UniProt Q16581); test: (§1) Displacement of [125I]C3a from human C3a receptor expressed in HMC1 cells co-expressing aequorin; type: cell-based
T1 sequence (Q16581 whole entry): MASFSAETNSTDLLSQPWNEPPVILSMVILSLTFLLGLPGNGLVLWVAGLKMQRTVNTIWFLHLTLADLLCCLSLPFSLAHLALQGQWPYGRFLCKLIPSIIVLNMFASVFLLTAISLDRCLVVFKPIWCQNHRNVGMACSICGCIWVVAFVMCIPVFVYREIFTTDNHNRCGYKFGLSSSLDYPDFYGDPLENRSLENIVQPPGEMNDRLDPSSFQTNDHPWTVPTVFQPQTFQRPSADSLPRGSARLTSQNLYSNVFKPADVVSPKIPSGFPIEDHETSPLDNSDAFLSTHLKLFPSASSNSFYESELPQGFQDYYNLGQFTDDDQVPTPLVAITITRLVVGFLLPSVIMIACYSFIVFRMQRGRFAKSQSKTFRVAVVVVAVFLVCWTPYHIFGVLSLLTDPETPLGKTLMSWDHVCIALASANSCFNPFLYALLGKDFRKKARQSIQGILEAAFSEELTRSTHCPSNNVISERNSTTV
Method in brief: (§2)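 Scintillation proximity assay used wheat germ agglutinin beads and membranes from HMC-1 cells co-expressing Aequorin and human C3aR. Test compound was added at various concentrations with 0.02 nM ¹²⁵I-C3a in 50 mM Tris/2 mM MgCl₂/0.5% BSA. Non-specific binding was defined with 1 nM C3a. Plates were incubated 3 h at rt and read by scintillation counting. Values are means of three experiments.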

[2] = target: T1, C3a anaphylatoxin chemotactic receptor; test: Agonist activity at human C3a receptor expressed in HMC1 cells co-expressing aequorin; type: functional, cell-based
Method in brief: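 They were then diluted fourfold and held 1 h at 37 °C. Compound was injected at 1% DMSO final. Luminescence was recorded for 30 s right after injection. Maximal signal was set with 50 nM C3a.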

[3] = Oral bioavailability in rat at 1 mg/kg; type: ADME, organism-based; conditions: in vivo
Method in brief: (§3)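 Male rats received a single oral or iv dose of 1 mg/kg.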

Hepatocyte = test: Clearance in rat hepatocytes; type: ADME, cell-based, Liver
[4] = Elimination half life in rat at 1 mg/kg, iv and 1 mg/kg, po; type: ADME, organism-based; conditions: in vivo; method in brief: as §3
[5] = Clearance in rat microsomes; type: ADME, Liver, Microsome
[6] = Permeability across Caco-2 cells; type: ADME, cell-based; conditions: human, read-out: permeability
[7] = target: T2, C3a anaphylatoxin chemotactic receptor (Homo sapiens) (UniProt Q16581); test: as §1; type: cell-based; method in brief: as §2
T2 sequence (whole entry): T1 sequence (Q16581 whole entry)

[8] = target: T1, C3a anaphylatoxin chemotactic receptor; test: Antagonist activity at human C3a receptor expressed in HMC1 cells co-expressing aequorin; type: functional, cell-based
Method in brief: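 Aequorin/human C3aR HMC-1 cells were loaded with coelenterazine for 2 h. They were then plated and pre-treated with compound dilutions for 1 h at 37 °C, 1% DMSO. C3a agonist was then injected at 5 nM final. Light emission was the read-out.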

Row | Compound | IC50 [1] [nM] | bioavailability [3] [%] | half-life [4] [min] | CL [5] [µL/min] | other results
1 | O=C(NC1CCN(C(=O)CCc2cccnc2)CC1)C(c1cc(F)c(F)c(F)c1)C1CCCCC1 (stereo not drawn) | 100 | 0 | 18 | 609 | EC50 [2]: 794 nM; CL (Hepatocyte): 17 µL/min
2 | CC1(C)CC(C(C(=O)NC2CCN(C(=O)CCc3cccnc3)CC2)c2ccccc2)CC(C)(C)C1 (stereo not drawn) | 63100 | – | – | – | –
3 | Cc1cncc(/C=C/C(=O)N2CCC(NC(=O)C(c3ccccc3)C3CCCCC3)CC2)c1 (stereo not drawn) | 50100 | 3 | 18 | 175 | CL (Hepatocyte): 21 µL/min; Papp [6]: 7.9 ×10⁻⁶ cm/s
4 | O=C(NC1CCN(C(=O)/C=C/c2ccccc2F)CC1)C(c1ccccc1)C1CCCCC1 (stereo not drawn) | 12600 | – | – | – | –
5 | O=C(NC1CCN(C(=O)CCc2cccnc2)CC1)C(c1ccccc1)C1CCCCC1 (single isomer, unassigned; epimer B) | 316 | – | – | – | –
6 | COc1ncccc1CCC(=O)N1CCC(NC(=O)C(c2ccccc2)C2CCCCC2)CC1 (stereo not drawn) | 15800 | – | – | – | –
7 | O=C(NC1CCN(C(=O)CCc2cccnc2)CC1)C(CC1CCCCC1)c1ccccc1 (stereo not drawn) | 794 | 1 | 42 | 500 | CL (Hepatocyte): 44 µL/min
8 | O=C(NC1CCN(C(=O)/C=C/c2cccnc2)CC1)C(c1ccccc1)C1CCCCC1 (stereo not drawn) | 1000 | 7 | 18 | 238 | CL (Hepatocyte): 26 µL/min; Papp [6]: 8.5 ×10⁻⁶ cm/s
9 | O=C(NC1CCN(C(=O)CCc2cccnc2)CC1)C(c1ccc2ccccc2c1)C1CCCCC1 (stereo not drawn) | 794 | 9 | 30 | 585 | EC50 [2]: 1580 nM
10 | O=C(NC1CCN(C(=O)CCc2cccnc2)CC1)C(c1ccc(Cl)cc1)c1ccc(Cl)cc1 | 20000 | 0 | 24 | 175 | Papp [6]: 6.3 ×10⁻⁶ cm/s
11 | O=C(NC1CCN(C(=O)CCc2cccnc2F)CC1)C(c1ccccc1)C1CCCCC1 (stereo not drawn) | 31.6 | – | – | – | EC50 [2]: 200 nM
12 | CC1(C)CCC(C(C(=O)NC2CCN(C(=O)CCc3cccnc3)CC2)c2ccccc2)CC1 (stereo not drawn) | 1000 | – | – | – | –
13 | O=C(NC1CCN(C(=O)CCc2cccnc2)CC1)C(c1ccc(F)cc1)C1CCCCC1 (stereo not drawn) | 158 | – | – | – | –
14 | O=C(NC1CCN(C(=O)CCc2ccncc2)CC1)C1c2cc(Cl)ccc2Oc2ccc(Cl)cc21 | – | – | – | – | Log IC50 [7]: inactive
15 | O=C(NC1CCN(C(=O)CCc2cccnc2)CC1)C(c1ccc(Cl)cc1)C1CCCCC1 (stereo not drawn) | 200 | 0 | 18 | 500 | CL (Hepatocyte): 28 µL/min; Papp [6]: 10 ×10⁻⁶ cm/s
16 | O=C(NC1CCN(C(=O)CCc2cccnc2)CC1)C(c1ccsc1)C1CCCCC1 (stereo not drawn) | 200 | – | – | – | –
17 | O=C(NC1CCN(C(=O)CCc2cccnc2)CC1)C1c2cc(Cl)ccc2Oc2ccc(Cl)cc21 | 1580 | – | – | – | IC50 [8]: 631 nM
18 | O=C(NC1CCN(C(=O)CCc2cccnc2)CC1)C(C1CCCCC1)C1CCCCC1 | 1000 | 6 | 12 | 675 | –

Row | Compound | IC50 [1] [nM] | bioavailability [3] [%] | half-life [4] [min] | CL [5] [µL/min] | other results
19 | O=C(NC1CCN(C(=O)CCc2cccnc2)CC1)C(c1ccccc1)C1CC=CC1 (stereo not drawn) | 3160 | – | – | – | –
20 | O=C(NC1CCN(C(=O)CCc2cccnc2)CC1)C(c1ccc([N+](=O)[O-])cc1)C1CCCCC1 (stereo not drawn) | 316 | – | – | – | –
21 | O=C(NC1CCN(C(=O)CCc2cccnc2)CC1)C(c1ccccc1)C1CCCCC1 (stereo not drawn) | 794 | 5 | 12 | 500 | EC50 [2]: 2000 nM; CL (Hepatocyte): 33 µL/min; Papp [6]: 12 ×10⁻⁶ cm/s
22 | O=C(NC1CCN(C(=O)CCc2ccccn2)CC1)C1c2cc(Cl)ccc2Oc2ccc(Cl)cc21 | – | – | – | – | Log IC50 [7]: inactive
23 | O=C(NC1CCN(C(=O)CCc2ccccc2F)CC1)C(c1ccccc1)C1CCCCC1 (stereo not drawn) | 2000 | – | – | – | –
24 | Cc1ccccc1C(C(=O)NC1CCN(C(=O)CCc2cccnc2)CC1)C1CCCCC1 (stereo not drawn) | 2510 | – | – | – | –
25 | O=C(NC1CCN(C(=O)CCc2cccnc2)CC1)C1c2ccccc2Cc2ccccc21 | 79400 | – | – | – | –
26 | Cc1cc(C)cc(C(C(=O)NC2CCN(C(=O)CCc3cccnc3)CC2)C2CCCCC2)c1 (stereo not drawn) | 126 | – | – | – | –
27 | Cc1cccc(C(C(=O)NC2CCN(C(=O)CCc3cccnc3)CC2)C2CCCCC2)c1 (stereo not drawn) | 79.4 | – | – | – | –
28 | COc1ccc(C(C(=O)NC2CCN(C(=O)CCc3cccnc3)CC2)C2CCCCC2)cc1 (stereo not drawn) | 631 | – | – | – | –
29 | O=C(NC1CCN(C(=O)CCc2cccnc2)CC1)C(c1ccccc1)C1CCCC1 (stereo not drawn) | 794 | – | – | – | –
30 | O=C(NC1CCN(C(=O)CCc2cccnc2)CC1)C(c1ccccc1)c1ccccc1 | 12600 | 5 | 6 | 500 | CL (Hepatocyte): 21 µL/min; Papp [6]: 8.5 ×10⁻⁶ cm/s; IC50 [8]: 3160 nM
31 | O=C(NC1CCN(C(=O)CCc2ccc(F)nc2)CC1)C(c1ccccc1)C1CCCCC1 (stereo not drawn) | 1260 | 0 | 18 | 782 | Papp [6]: 19 ×10⁻⁶ cm/s
32 | O=C(NC1CCN(C(=O)CCc2cccnc2)CC1)C(c1ccccc1)C1CCCCC1 (single isomer, unassigned; epimer A) | 5010 | – | – | – | –
33 | O=C(NC1CCN(C(=O)Cc2cccc(F)c2F)CC1)C(c1ccccc1)C1CCCCC1 (stereo not drawn) | 10000 | – | – | – | –
34 | O=C(NC1CCN(C(=O)CCc2cccnc2)CC1)/C(=C/C1CCCCC1)c1ccccc1 | 25100 | – | – | – | –
35 | O=C(NC1CCN(C(=O)CCc2cccnc2)CC1)C(c1ccccc1)C1CCC(F)(F)CC1 (stereo not drawn) | 631 | 2 | 18 | 170 | Papp [6]: 16 ×10⁻⁶ cm/s
36 | Cc1ccc(C(C(=O)NC2CCN(C(=O)CCc3cccnc3)CC2)C2CCCCC2)cc1 (stereo not drawn) | 794 | – | – | – | –
